For assay [1], the target named is T1, P2X purinoceptor 4 (Mus musculus, UniProt Q9JJX6).
T1 sequence (Q9JJX6 whole entry): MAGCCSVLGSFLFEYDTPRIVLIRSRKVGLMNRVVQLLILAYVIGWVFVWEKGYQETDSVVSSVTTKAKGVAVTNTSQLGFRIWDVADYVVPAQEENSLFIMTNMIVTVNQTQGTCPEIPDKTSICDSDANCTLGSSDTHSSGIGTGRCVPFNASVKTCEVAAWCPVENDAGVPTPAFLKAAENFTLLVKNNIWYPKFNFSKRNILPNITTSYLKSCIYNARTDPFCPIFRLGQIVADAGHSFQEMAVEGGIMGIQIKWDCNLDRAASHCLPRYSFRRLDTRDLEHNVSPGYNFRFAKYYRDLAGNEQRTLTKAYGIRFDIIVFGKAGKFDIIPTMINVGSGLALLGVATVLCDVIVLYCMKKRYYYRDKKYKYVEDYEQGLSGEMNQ
The experiment in a line: Antagonist activity at mouse P2X4 receptor assessed as inhibition of ATP-induced cytosolic calcium influx preincubated for 30 mins followed by ATP addition by Fluo-4 AM dye-based fluorescence assay.

Assay [2] has as its target T2, P2X purinoceptor 4 (Homo sapiens, UniProt Q99571).
T2 sequence (Q99571 whole entry): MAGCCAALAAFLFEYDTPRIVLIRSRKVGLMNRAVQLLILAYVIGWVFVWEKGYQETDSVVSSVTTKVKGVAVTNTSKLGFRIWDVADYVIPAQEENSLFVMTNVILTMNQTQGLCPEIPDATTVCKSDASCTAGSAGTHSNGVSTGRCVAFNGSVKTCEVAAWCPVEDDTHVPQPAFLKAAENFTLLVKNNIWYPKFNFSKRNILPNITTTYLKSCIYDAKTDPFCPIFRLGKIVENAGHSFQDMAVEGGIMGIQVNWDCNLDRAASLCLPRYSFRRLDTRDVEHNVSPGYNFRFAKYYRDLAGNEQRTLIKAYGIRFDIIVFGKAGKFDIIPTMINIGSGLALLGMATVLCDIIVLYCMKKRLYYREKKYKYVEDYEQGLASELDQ
The experiment in a line: Antagonist activity at human P2X4 receptor expressed in human 1321N1 cells assessed as inhibition of ATP-induced cytosolic calcium influx preincubated for 30 mins followed by ATP addition by Fluo-4 AM dye-based fluorescence assay. The format is cell-based. In a few lines:
(§1)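 Human P2X4 stably transfected into 1321N1 astrocytoma cells. Inhibition of ATP-induced calcium influx measured as in earlier work. Compounds were first screened at a single high concentration, chosen according to their solubility.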

Assay [3] concerns the target T3, P2X purinoceptor 4 (Mus musculus) (UniProt Q9JJX6).
T3 sequence (whole entry): T1 sequence (Q9JJX6 whole entry)
Put plainly: Antagonist activity at mouse P2X4 receptor assessed as inhibition of ATP-induced cytosolic calcium influx at 100 uM preincubated for 30 mins followed by ATP addition by Fluo-4 AM dye-based fluorescence assay.

A short description of assay [4]: Selectivity ratio of IC50 for mouse P2X4 receptor to IC50 for human P2X4 receptor.
In the next assay the target is T4, P2X purinoceptor 2 (Homo sapiens, UniProt Q9UBL9).
T4 sequence (Q9UBL9 whole entry): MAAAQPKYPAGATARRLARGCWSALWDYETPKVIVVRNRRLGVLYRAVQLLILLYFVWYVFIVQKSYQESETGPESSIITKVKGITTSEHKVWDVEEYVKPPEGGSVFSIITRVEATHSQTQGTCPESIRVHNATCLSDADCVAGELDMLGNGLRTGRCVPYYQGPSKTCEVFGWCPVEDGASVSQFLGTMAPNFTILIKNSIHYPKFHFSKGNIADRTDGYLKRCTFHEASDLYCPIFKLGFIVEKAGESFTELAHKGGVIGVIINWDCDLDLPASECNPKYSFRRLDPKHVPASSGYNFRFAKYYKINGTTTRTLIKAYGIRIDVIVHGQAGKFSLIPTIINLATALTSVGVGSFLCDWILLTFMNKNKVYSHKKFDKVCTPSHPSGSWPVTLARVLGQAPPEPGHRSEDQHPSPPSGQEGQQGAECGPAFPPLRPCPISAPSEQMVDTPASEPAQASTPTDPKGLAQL
The experiment in a line: Antagonist activity at human P2X2 receptor expressed in human 1321N1 cells assessed as inhibition of ATP-induced cytosolic calcium influx preincubated for 30 mins followed by ATP addition by Fluo-4 AM dye-based fluorescence assay. Format: cell-based.

Assay [5] deals with T5, P2X purinoceptor 4 (Homo sapiens) (UniProt Q99571).
T5 sequence (whole entry): T2 sequence (Q99571 whole entry)
Put plainly: Antagonist activity at human P2X4 receptor expressed in human 1321N1 cells assessed as inhibition of ATP-induced cytosolic calcium influx at 10 uM preincubated for 30 mins followed by ATP addition by Fluo-4 AM dye-based fluorescence assay. The format is cell-based. The procedure, abridged: as §1

Assay [6] deals with T5, P2X purinoceptor 4 (Homo sapiens). The experiment in a line: Negative allosteric modulation of human P2X4 receptor expressed in human 1321N1 cells assessed as reduction in ATP-induced cytosolic calcium influx at 3 to 30 uM. Format: cell-based. In a few lines:
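1321N1 astrocytoma cells stably expressing human P2X4. Full ATP concentration–response curves (10^-8 to 10^-3 M) for intracellular calcium, recorded without inhibitor and with three fixed modulator levels (3, 10, 30). ATP EC50 and maximal effect (Emax, %) were derived for each condition.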

In assay [7] the target is T6, P2X purinoceptor 7 (Homo sapiens) (UniProt Q99572).
T6 sequence (whole entry): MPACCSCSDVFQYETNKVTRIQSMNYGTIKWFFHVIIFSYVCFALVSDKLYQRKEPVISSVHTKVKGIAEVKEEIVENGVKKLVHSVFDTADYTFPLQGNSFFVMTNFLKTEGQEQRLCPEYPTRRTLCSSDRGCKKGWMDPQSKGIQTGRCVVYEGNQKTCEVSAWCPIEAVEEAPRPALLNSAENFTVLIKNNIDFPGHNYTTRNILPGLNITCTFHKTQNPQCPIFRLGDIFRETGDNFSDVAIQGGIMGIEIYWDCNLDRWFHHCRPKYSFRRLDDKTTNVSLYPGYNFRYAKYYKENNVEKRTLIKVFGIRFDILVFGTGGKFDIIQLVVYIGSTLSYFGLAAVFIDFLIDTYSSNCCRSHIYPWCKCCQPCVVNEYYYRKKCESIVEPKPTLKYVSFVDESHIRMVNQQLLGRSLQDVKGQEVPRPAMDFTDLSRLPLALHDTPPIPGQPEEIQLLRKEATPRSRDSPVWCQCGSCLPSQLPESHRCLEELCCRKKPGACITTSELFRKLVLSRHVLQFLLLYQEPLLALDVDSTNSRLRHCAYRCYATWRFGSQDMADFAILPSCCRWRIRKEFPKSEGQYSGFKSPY
Put plainly: Antagonist activity at human P2X7 receptor expressed in human 1321N1 cells assessed as inhibition of ATP-induced cytosolic calcium influx at 100 uM preincubated for 30 mins followed by ATP addition by Fluo-4 AM dye-based fluorescence assay. Format: cell-based.

The target in assay [8] is T5, P2X purinoceptor 4 (Homo sapiens). Put plainly: Antagonist activity at human P2X4 receptor expressed in human 1321N1 cells assessed as inhibition of ATP-induced cytosolic calcium influx at 100 uM preincubated for 30 mins followed by ATP addition by Fluo-4 AM dye-based fluorescence assay. Format: cell-based. The procedure, abridged: as §1

Activity calls are given as the source filed them. The calls are words filed in the database; no cut-off is given here.

`CCCN(CCC)C(=O)N1c2ccccc2C=Cc2ccccc21`: the IC50 (commonly the midpoint of a concentration-inhibition curve) on P2X purinoceptor 4 [1] was more than 100 µM; at P2X purinoceptor 4 [2], 7.78 µM; at P2X purinoceptor 2 it was more than 100 µM. Further, the results for the inhibition in assay [3] and in [5] were 38% and 49%, respectively. In assay [4], the Ratio IC50 is 3.
For `CC(C)N(C(=O)N1c2ccccc2C=Cc2ccccc21)C(C)C`, the IC50 at P2X purinoceptor 4 [1] was 14.9 µM; at P2X purinoceptor 4 [2], 3.44 µM; on P2X purinoceptor 2, more than 100 µM. Besides, the Ratio IC50 in assay [4] was found to be 3. The result in [6] was Active. Also, the inhibition (in general, the relative decrease from the control value, in per cent) in assay [5] amounted to 71%.
With `O=C(N1CCCC1)N1c2ccccc2C=Cc2ccccc21`, the values for the inhibition in assay [7] and in [8] were 33% and 98%, respectively. The IC50 on P2X purinoceptor 4 [1] is 123 µM; at P2X purinoceptor 4 [2], 34.1 µM; at P2X purinoceptor 2, more than 100 µM. For the same molecule, in [4], the Ratio IC50 worked out at 3.
As to `CCN(CC)C(=O)N1c2ccccc2C=Cc2ccccc21`, the figures for the IC50 at P2X purinoceptor 4 [1], at P2X purinoceptor 4 [2] and on P2X purinoceptor 2 were more than 100 µM, 11.4 µM and more than 100 µM, respectively. Also, the inhibition in assay [3] worked out at 27%; in assay [8], 95%.
Turning to `O=C(N1CCCCC1)N1c2ccccc2C=Cc2ccccc21`, the inhibition in [7] is -10%; in assay [8], 72%. For the same molecule, the IC50 on P2X purinoceptor 4 [1] is 102 µM; at P2X purinoceptor 4 [2], 13.7 µM; at P2X purinoceptor 2, more than 100 µM. Further, the Ratio IC50 in assay [4] worked out at 3.
On to `O=C(NC1CCCCC1)N1c2ccccc2C=Cc2ccccc21`, for which the IC50 is 98.4 µM on P2X purinoceptor 4 [1], 33.8 µM at P2X purinoceptor 4 [2] and more than 100 µM at P2X purinoceptor 2. For the same molecule, the Ratio IC50 in [4] is 3. Besides, the inhibition in [8] was 100%.

(Values after ChEMBL document CHEMBL3102848, “Carbamazepine derivatives with P2X4 receptor-blocking activity” (Bioorg Med Chem, 2014).)
